Source: PubChem
Only some compounds are listed: those with a hit (about 3.4% of all), similar ones and a draw of the others.
TRPML3 agonist = human TRPML3 channel agonists, primary screen, cell-based, HEK293 TRPML3-YFP, Fluo-8 calcium fluorescence, 3 µM | AID 1448, 2008 | activation, % at 3 µM | 100% = the carbachol control signal | Mucolipin-3 (Homo sapiens), Q8TDD5 | 220,000 compounds, 0.29% hits;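 active = activation above its plate's cutoff, the mean activation of the plate's test wells plus 3 SD, cut at about 12% in these data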;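 note: 0% = DMSO only wells and 100% = carbachol wells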
Target sequence (Q8TDD5 whole entry, looked up): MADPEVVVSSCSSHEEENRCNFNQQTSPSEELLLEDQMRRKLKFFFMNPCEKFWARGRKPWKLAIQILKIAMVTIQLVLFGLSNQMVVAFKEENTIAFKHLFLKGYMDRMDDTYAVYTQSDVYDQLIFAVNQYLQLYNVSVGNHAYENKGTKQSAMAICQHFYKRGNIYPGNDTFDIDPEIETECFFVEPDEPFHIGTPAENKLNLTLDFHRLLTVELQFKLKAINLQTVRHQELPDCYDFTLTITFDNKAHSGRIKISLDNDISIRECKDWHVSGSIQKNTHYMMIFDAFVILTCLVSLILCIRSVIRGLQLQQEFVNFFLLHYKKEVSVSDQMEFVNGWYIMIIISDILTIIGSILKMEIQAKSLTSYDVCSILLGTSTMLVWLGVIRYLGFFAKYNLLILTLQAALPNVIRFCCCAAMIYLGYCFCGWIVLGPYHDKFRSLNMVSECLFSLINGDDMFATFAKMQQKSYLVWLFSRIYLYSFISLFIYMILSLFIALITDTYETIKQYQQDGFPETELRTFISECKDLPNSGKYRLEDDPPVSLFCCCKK
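Test system: HEK293 cells stably carrying human TRPML3-YFP; Doses: single dose, 3 µM final nominal compound, 0.3% DMSO final; Schedule: dye loading 1 h 37 °C then 30 min ambient, 125 s read; Technique: Fluo-8 calcium fluorescence; Benchmarks: high control carbachol 87 µM, low control DMSO.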
zfTRPN1 agonist = zebrafish TRPN1 channel agonists, primary screen, cell-based, HEK293, calcium fluorescence; transient receptor potential cation channel N1 (TRPN1/NompC), Danio rerio; HEK293 zebrafish TRPN1-YFP, Fluo-8 calcium fluorescence; 100% = response to 87 µM carbachol; activation, % at 3 µM; 220,000 compounds, 0.18% hits; AID 1424, 2008;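 active = activation above its plate's cutoff, the mean activation of test wells on that plate plus 3 SD, cut at about 19% in these data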;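 note: 0% = DMSO alone and 100% = 87 µM carbachol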
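Control set: carbachol 87 µM as high control, DMSO as low control; system: HEK293 stable line with zebrafish TRPN1-YFP; read-out: % activation versus carbachol response; detection: intracellular calcium fluorescence with Fluo-8; doses: single test compound dose, 3 µM nominal, 0.3% DMSO; schedule: dye 1 h 37 °C plus 30 min RT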
TAAR1 agonist = human TAAR1 agonists, primary screen, Fluo-8 calcium fluorescence, CHO RD-HGA16 cells; Trace amine-associated receptor 1 (Homo sapiens), Q96RJ0; activation, % at 3 µM; vehicle wells 0%, saturating PEA agonist 100%; AID 624467, 2012; 360,000 compounds, 0.99% hits;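 active = activation above the mean activation of all test compounds in the run plus 3 SD, cut at about 38% in these data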
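Test system: RD-HGA16 (CHO) cells co-expressing Gα16 and hTAAR1 / Benchmarks: DMSO vehicle as 0%, PEA at EC100 as 100% / Repeats: no replicates (n 1) / Measure: % activation from peak over basal fluorescence ratio, DMSO-to-PEA scaled / Timing: 17-24 h plating, Fluo-8 75 min 37 °C, 30 min RT / Technique: kinetic Fluo-8 calcium fluorescence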
TAAR1 antag = human TAAR1 antagonists, primary screen, Fluo-8 calcium fluorescence, CHO RD-HGA16 cells; Trace amine-associated receptor 1 (Homo sapiens), Q96RJ0; antagonist; inhibition, % at 3 µM; 360,000 compounds, 1.5% hits; AID 624466, 2012;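 active = inhibition above a per-plate cutoff, the mean inhibition of test compounds on that plate plus 3 SD, cut at about 49% in these data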;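 note: 0% = DMSO plus EC80 beta-PEA response and 100% = DMSO alone without agonist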
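Material: CHO RD-HGA16 cells bearing hTAAR1; compound dosing: one-point dosing, 3 µM nominal final; schedule: dye loading 75 min at 37 °C, then 30 min room temperature; measured by: calcium fluorescence with Fluo-8; control set: vehicle and agonist controls; replication: n of 1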
LANA-H2A inh = blockers of LANA interaction with H2A/H2B – biochemical, FP readout, HTS, primary screen | AID 2629, 2010 | cell-free LANA-H2A/H2B peptide, fluorescence polarization | Protein LANA1 (Human herpesvirus 8 type P (isolate GK18)), Q9QR71 | 320,000 compounds, 0.6% hits | inhibition, % (concentration not given with the values); in the data active = inhibition mostly above about 10%, no sharp cut-off; inactive = mostly below about 6.7%
GPR7 antagonist = GPR7 receptor antagonists, primary screen, cell-based, fluorescence, single concentration; Neuropeptides B/W receptor type 1 (Homo sapiens), P48145; GPR7-expressing cells, fluorescence antagonist assay; inhibition, % at 4.4 µM; 290,000 compounds, 1.1% hits; in the data active = inhibition above about 16%, passing the limit was not always enough;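 note: cells stimulated with the agonist NPW; 0% = agonist with vehicle and 100% = vehicle without agonist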
Numbers without * were called inactive; i = inactive; . = not tested or not shown; + = active, no number.

SMILES	TRPML3 agonist	zfTRPN1 agonist	TAAR1 agonist	TAAR1 antag	LANA-H2A inh	GPR7 antagonist
CC1(C)NC(=O)N(CC(O)COc2ccccc2C(=O)Nc2ccccc2)C1=O (stereo not given)	1	0	12	34	-1	-4
O=c1oc2ccc(C#CC3(O)CCCCC3)cc2cc1-n1cc(C2(O)CCCCC2)nn1	.	.	27	53*	-1	.
COc1ccc(N=Nc2nc3cc(Br)c(Br)cc3n2C)c(OC)c1	20*	25*	10	6	102*	-4
CCOc1ccccc1N(CC(=O)N1CCOCC1)S(=O)(=O)c1ccccc1	182*	6	9	-3	-1	-17
COc1ccccc1NC(=S)NCCc1c[nH]c2ccccc12	4	-1	8	12	0	-1
CCN(CC)S(=O)(=O)c1cccc(NC(=O)COC(=O)c2[nH]c(C)c(C(C)=O)c2C)c1	.	.	17	55*	.	.
COc1ccc2ccccc2c1CN1CCN(c2ncc(Cc3ccccc3)cn2)CC1	.	.	1	-70	.	.
CCOC(=O)C1=C(Cc2ccc(F)cc2)C(=O)c2ccccc2C1=O	0	1	31	52*	2	-2
O=C(COC(=O)C1CC2CCCC(C1)C2=O)NNC(=O)c1ccccc1F (stereo not given)	.	.	4	-5	34*	.
CC1(Oc2ccc(F)cc2)CCN(Cc2ccccc2OC(F)F)C1 (stereo not given)	.	.	7	-8	.	.
COc1ccc(CC(=O)OCC(=O)NCc2ccc(C)cc2)cc1OC	.	.	0	-15	-2	.
O=C(Nc1ccccn1)c1cc(-c2cccnc2)nc2ccc(Br)cc12	1	1	6	23	1	2
Fc1cccc(F)c1-n1c(CN2CCCC2)csc1=S	1	-1	2	-5	33*	1
COc1ccccc1C(=O)Oc1cc(N)n(S(=O)(=O)c2ccccc2)n1	0	-1	10	-1	1	4
COCCNC(=O)c1cc2c(c(-c3cccc(-c4cccc(OC)c4)c3)n1)[C@H](CCO)N(S(=O)C(C)(C)C)C2 (stereo not given in full)	.	.	5	1	.	.
Cn1cc(-c2ccc3c(c2)OCO3)c2ccccc21	.	.	2	-14	.	.
N#Cc1ccccc1OCC(=O)Nc1cccc(S(=O)(=O)N2CCCCCC2)c1	.	.	11	53*	14	.
COCCOC(=O)c1[nH]c2c(c1C)C(=O)CC(c1cc(OC)ccc1OC)C2 (stereo not given)	0	1	2	-3	-6	8
O=C(Nc1ccc(N2CCCC2)cc1)C(Cl)c1ccccc1 (stereo not given)	2	0	.	.	28*	-5
O=C(CCN1CCN(Cc2ccccc2)CC1)NNC(=O)Nc1cccc([N+](=O)[O-])c1	.	.	5	-17	16*	-12
CC(NC(=O)C1CCN(Cc2ccc(Oc3ccccc3)cc2)CC1)c1cccc2ccccc12 (stereo not given)	.	.	25	49*	.	.
COc1ccc(CCNC(=O)c2ccc(CS(=O)(=O)c3ccc(Cl)cc3)o2)cc1OC	5	9	28	44	27*	-12
CS(=O)(=O)c1ccc(Cl)c(NC(=O)COC(=O)CCCN2C(=O)c3cccc4cccc(c34)C2=O)c1	.	.	1	4	-2	.
O=C(CSc1ncc(-c2ccc(F)cc2)n1Cc1ccco1)Nc1nccs1	-1	0	46*	40	1	-1
COCCOC(=O)c1c(C)n(C)c2ccc(OC(=O)c3c(OC)cccc3OC)cc12	.	.	18	49*	1	-7
SMILES	TRPML3 agonist	zfTRPN1 agonist	TAAR1 agonist	TAAR1 antag	LANA-H2A inh	GPR7 antagonist
COc1ccc(OCc2nnc(SCC(=O)NCC3CCCO3)n2N)cc1 (stereo not given)	.	.	-1	-14	5	.
COc1cccc(-c2sc3ccc(OC)cc3c2-c2ccc(OCCN(C)C)cc2)c1	.	.	37	51*	-3	.
COCCN1C(=O)/C(=C/c2ccc(N3CCCC3)cc2)SC1=S	8	11	52*	50*	-9	1
C=C(C)C(COc1c2occc2cc2ccc(=O)oc12)OC(C)(C)C(O)COc1c2occc2cc2ccc(=O)oc12 (stereo not given)	.	.	16	58*	.	.
CN(C)CCCNC(=S)N(CCCN(C)C)Cc1cc2cc3c(cc2[nH]c1=O)OCO3	.	.	9	-10	20*	-10
CCC(C)NCCC(=O)Nc1ccc(Cl)c(S(=O)(=O)Nc2ccc(Cl)cc2)c1 (stereo not given)	1	3	2	23	3	33*
O=S(=O)(c1cnc[nH]1)N1CCN(c2ccccc2)CC1	1	1	1	-10	5	-10
CCCN1C(=O)c2cc(C(=O)O)ccc2C1O (stereo not given)	0	1	0	4	-1	-5
CO/N=C/c1ccc(N2CCN(C(=O)c3ccc(F)cc3)CC2)c([N+](=O)[O-])c1	5	10	38*	39	-3	6
COC(=O)C1=C(C)N(Cc2ccccc2C(F)(F)F)C(=NCC2CC2)NC1c1cccc(F)c1 (stereo not given)	.	.	13	-16	.	.
Oc1ccc2nnc3c(Br)cnn3c2c1	.	.	11	-3	19*	2
O=C(Cn1ncc(Cl)c(Cl)c1=O)N1CCN(S(=O)(=O)c2ccc3ccccc3c2)CC1	0	-1	8	19	3	40*
CCOC(=O)C1=CCN(S(=O)(=O)c2ccc(Br)cc2)C1c1cccc(Cl)c1 (stereo not given)	.	.	1	5	.	.
COc1ccc(S(=O)(=O)N2CCOCC2)cc1NC(=O)Cc1ccc2c(c1)OCCO2	.	.	1	-1	-3	.
O=C1CCCC(O)=C1C=Nc1ccc(O)cc1	1	1	8	15	17*	-13
C=CC[C@H](CC(=O)N(CCO)Cc1ccccc1)C(=O)NC[C@@H](OC(=O)[C@@H](CC=C)Cc1ccc(F)cc1)c1ccccc1	.	.	11	56*	2	.
CC(C)NCc1cc(Br)ccc1OCc1ccccc1	1	2	43*	15	3	6
O=C(NCC(c1ccco1)N1CCc2ccccc2C1)c1c(F)cccc1F (stereo not given)	.	.	1	-17	-2	.
CCOC(=O)Cn1c(=N)n(CCOc2ccc(Br)cc2)c2ccccc21	1	1	22	-9	-3	19*
